Source: ChEMBL document CHEMBL3588757, “Structure-based design, synthesis and biological testing of piperazine-linked bis-epipodophyllotoxin etoposide analogs” (Bioorg Med Chem, 2015)

Experiments:
Format in all cases: functional
HCT-116 [1] = assay: Cytotoxicity against human HCT116 cells assessed as cell growth at 50 uM by SRB assay; details: read-out: Activity
Procedure, shortened: (§1)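 Measured in the NCI-60 human tumour cell line panel using five-dose testing. Growth was recorded at each dose for each cell line, and a GI50 was derived for each line.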

LOX IMVI = assay: Cytotoxicity against human LOXIMVI cells assessed as cell growth at 50 uM by SRB assay; details: read-out: Activity
DU-145 = assay: Cytotoxicity against human DU145 cells assessed as cell growth at 50 uM by SRB assay; details: read-out: Activity; procedure, shortened: as §1
NCI-H226 [2] = assay: Cytotoxicity against human NCI-H226 cells by SRB assay
Procedure, shortened: (§2)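 NCI-60 panel screen; 5-dose testing giving GI50 per cell line, plus a single 10 µM one-dose test. Method details not given beyond the NCI screen.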

NCI-H23 [3] = assay: Cytotoxicity against human NCI-H23 cells by SRB assay; procedure, shortened: as §2
NCI-H522 [4] = assay: Cytotoxicity against human NCI-H522 cells by SRB assay; procedure, shortened: as §2
M14 [5] = assay: Cytotoxicity against human M14 cells by SRB assay; procedure, shortened: as §2
OVCAR-8 [6] = assay: Cytotoxicity against human OVCAR8 cells by SRB assay; procedure, shortened: as §2
[7] = Cytotoxicity against human NCI-ADR-RES cells by SRB assay; procedure, shortened: as §2
TK-10 = assay: Cytotoxicity against human TK10 cells by SRB assay; procedure, shortened: as §2
UO-31 = assay: Cytotoxicity against human UO31 cells by SRB assay; procedure, shortened: as §2
T47D = assay: Cytotoxicity against human T47D cells by SRB assay; procedure, shortened: as §2
CCRF-CEM = assay: Cytotoxicity against human CCRF-CEM cells assessed as cell growth at 0.005 uM by SRB assay; details: read-out: Activity
HL-60(TB) = assay: Cytotoxicity against human HL-60(TB) cells assessed as cell growth at 0.005 uM by SRB assay; details: read-out: Activity; procedure, shortened: as §1
MOLT-4 = assay: Cytotoxicity against human MOLT4 cells assessed as cell growth at 0.005 uM by SRB assay; details: read-out: Activity
COLO 205 = assay: Cytotoxicity against human COLO205 cells assessed as cell growth at 0.005 uM by SRB assay; details: read-out: Activity
HCT-15 [8] = assay: Cytotoxicity against human HCT15 cells assessed as cell growth at 0.005 uM by SRB assay; details: read-out: Activity; procedure, shortened: as §1
U-251 = assay: Cytotoxicity against human U251 cells assessed as cell growth at 0.005 uM by SRB assay; details: read-out: Activity
M14 [9] = assay: Cytotoxicity against human M14 cells assessed as cell growth at 0.005 uM by SRB assay; details: read-out: Activity
OVCAR-8 [10] = assay: Cytotoxicity against human OVCAR8 cells assessed as cell growth at 0.005 uM by SRB assay; details: read-out: Activity
SN12C = assay: Cytotoxicity against human SN12C cells assessed as cell growth at 0.005 uM by SRB assay; details: read-out: Activity
[11] = Cytotoxicity against human Hs578T cells assessed as cell growth at 0.005 uM by SRB assay; details: Hs-578T, read-out: Activity; procedure, shortened: as §1
NCI-H522 [12] = assay: Cytotoxicity against human NCI-H522 cells assessed as cell growth at 0.05 uM by SRB assay; details: read-out: Activity
HCT-15 [13] = assay: Cytotoxicity against human HCT15 cells assessed as cell growth at 0.05 uM by SRB assay; details: read-out: Activity; procedure, shortened: as §1
M14 [14] = assay: Cytotoxicity against human M14 cells assessed as cell growth at 0.05 uM by SRB assay; details: read-out: Activity
HCC 2998 [15] = assay: Cytotoxicity against human HCC2998 cells assessed as cell growth at 0.5 uM by SRB assay; details: read-out: Activity; procedure, shortened: as §1
HCT-116 [16] = assay: Cytotoxicity against human HCT116 cells assessed as cell growth at 0.5 uM by SRB assay; details: read-out: Activity; procedure, shortened: as §1
SF-539 = assay: Cytotoxicity against human SF539 cells assessed as cell growth at 0.5 uM by SRB assay; details: read-out: Activity
SNB-75 = assay: Cytotoxicity against human SNB75 cells assessed as cell growth at 0.5 uM by SRB assay; details: read-out: Activity
UACC-257 = assay: Cytotoxicity against human UACC257 cells assessed as cell growth at 0.5 uM by SRB assay; details: read-out: Activity
IGROV-1 = assay: Cytotoxicity against human IGROV1 cells assessed as cell growth at 0.5 uM by SRB assay; details: read-out: Activity; procedure, shortened: as §1
MCF7 = assay: Cytotoxicity against human MCF7 cells assessed as cell growth at 0.5 uM by SRB assay; details: read-out: Activity
NCI-H226 [17] = assay: Cytotoxicity against human NCI-H226 cells assessed as cell growth at 5 uM by SRB assay; details: read-out: Activity
NCI-H322M = assay: Cytotoxicity against human NCI-H322M cells assessed as cell growth at 5 uM by SRB assay; details: read-out: Activity
HCC 2998 [18] = assay: Cytotoxicity against human HCC2998 cells assessed as cell growth at 5 uM by SRB assay; details: read-out: Activity; procedure, shortened: as §1
HCT-15 [19] = assay: Cytotoxicity against human HCT15 cells assessed as cell growth at 5 uM by SRB assay; details: read-out: Activity; procedure, shortened: as §1
SF-295 = assay: Cytotoxicity against human SF295 cells assessed as cell growth at 5 uM by SRB assay; details: read-out: Activity
CAKI-1 = assay: Cytotoxicity against human Caki1 cells assessed as cell growth at 5 uM by SRB assay; details: read-out: Activity
RPMI-8226 = assay: Cytotoxicity against human RPMI8226 cells assessed as cell growth at 50 uM by SRB assay; details: read-out: Activity
NCI-H23 [20] = assay: Cytotoxicity against human NCI-H23 cells assessed as cell growth at 50 uM by SRB assay; details: read-out: Activity
[21] = read-out: LC50 (the source's name)
[22] = read-out: pLC50 (the source's name) (converted)

Work on COc1cc([C@@H]2c3cc4c(cc3[C@@H](NC(=O)CN3CCN(CCCCCCCCCCN5CCN(CC(=O)N[C@@H]6c7cc8c(cc7[C@@H](c7cc(OC)c(O)c(OC)c7)[C@H]7C(=O)OC[C@@H]76)OCO8)CC5)CC3)[C@H]3COC(=O)[C@H]23)OCO4)cc(OC)c1O yielded a growth at 50 µM (HCT-116 [1]) of -51%, a growth at 50 µM (LOX IMVI) of 3% and a growth at 50 µM (DU-145) of -100%. The GI50 (NCI-H226 [2]; read-out: GI50) was 0.469 µM, the CC50 (NCI-H226 [2]; [21]) was 22.6 µM and the TGI (NCI-H226 [2]; read-out: TGI) was 9.32 µM. For the same molecule, the GI50 (NCI-H226 [2]; read-out: pGI50 (converted)) was 0.468 µM, the CC50 (NCI-H226 [2]; [22]) was 22.4 µM and the TGI (NCI-H226 [2]; read-out: pTGI (converted)) was 9.33 µM. For the same molecule, the GI50 (NCI-H23 [3]; read-out: GI50) was 0.181 µM, the CC50 (NCI-H23 [3]; [21]) was 9.3 µM and the TGI (NCI-H23 [3]; read-out: TGI) was 1.32 µM. The GI50 (NCI-H23 [3]; read-out: pGI50 (converted)) was 0.182 µM, the CC50 (NCI-H23 [3]; [22]) was 9.33 µM and the TGI (NCI-H23 [3]; read-out: pTGI (converted)) was 1.32 µM. It also gave a GI50 (NCI-H522 [4]; read-out: GI50) of 0.032 µM, a CC50 (NCI-H522 [4]; [21]) of 4.38 µM and a TGI (NCI-H522 [4]; read-out: TGI) of 0.797 µM. It also gave a GI50 (NCI-H522 [4]; read-out: pGI50 (converted)) of 0.0324 µM, a CC50 (NCI-H522 [4]; [22]) of 4.37 µM and a TGI (NCI-H522 [4]; read-out: pTGI (converted)) of 0.794 µM. For the same molecule, the GI50 (M14 [5]; read-out: GI50) was 0.703 µM, the CC50 (M14 [5]; [21]) was > 50 µM and the TGI (M14 [5]; read-out: TGI) was 2.2 µM. The GI50 (M14 [5]; read-out: pGI50 (converted)) was 0.708 µM, the CC50 (M14 [5]; [22]) was > 50.1 µM and the TGI (M14 [5]; read-out: pTGI (converted)) was 2.19 µM. The GI50 (OVCAR-8 [6]; read-out: GI50) was 0.514 µM, the CC50 (OVCAR-8 [6]; [21]) was > 50 µM and the TGI (OVCAR-8 [6]; read-out: TGI) was 2.2 µM. The GI50 (OVCAR-8 [6]; read-out: pGI50 (converted)) was 0.513 µM, the CC50 (OVCAR-8 [6]; [22]) was > 50.1 µM and the TGI (OVCAR-8 [6]; read-out: pTGI (converted)) was 2.19 µM. For the same molecule, the GI50 ([7]; read-out: GI50) was 6.48 µM, the CC50 [7, 21] was > 50 µM and the TGI ([7]; read-out: TGI) was > 50 µM. For the same molecule, the GI50 ([7]; read-out: pGI50 (converted)) was 6.46 µM, the CC50 [7, 22] was > 50.1 µM and the TGI ([7]; read-out: pTGI) was > 50.1 µM. The GI50 (TK-10; read-out: GI50) was 1.44 µM, the CC50 (TK-10; [21]) was 15.4 µM and the TGI (TK-10; read-out: TGI) was 4.57 µM. It also gave a GI50 (TK-10; read-out: pGI50 (converted)) of 1.45 µM, a CC50 (TK-10; [22]) of 15.5 µM and a TGI (TK-10; read-out: pTGI (converted)) of 4.57 µM. For the same molecule, the GI50 (UO-31; read-out: GI50) was 0.986 µM, the CC50 (UO-31; [21]) was 13.5 µM and the TGI (UO-31; read-out: TGI) was 3.61 µM. It also gave a GI50 (UO-31; read-out: pGI50 (converted)) of 0.977 µM, a CC50 (UO-31; [22]) of 13.5 µM and a TGI (UO-31; read-out: pTGI (converted)) of 3.63 µM. The GI50 (T47D; read-out: GI50) was 0.463 µM, the CC50 (T47D; [21]) was > 50 µM and the TGI (T47D; read-out: TGI) was 9.74 µM. For the same molecule, the GI50 (T47D; read-out: pGI50 (converted)) was 0.468 µM, the CC50 (T47D; [22]) was > 50.1 µM and the TGI (T47D; read-out: pTGI (converted)) was 9.77 µM. The growth at 0.005 µM (CCRF-CEM) was 97%, the growth at 0.005 µM (HL-60(TB)) was 96% and the growth at 0.005 µM (MOLT-4) was 88%. For the same molecule, the growth at 0.005 µM (COLO 205) was 90%, the growth at 0.005 µM (HCT-15 [8]) was 99% and the growth at 0.005 µM (U-251) was 85%. The growth at 0.005 µM (M14 [9]) was 94%, the growth at 0.005 µM (OVCAR-8 [10]) was 101% and the growth at 0.005 µM (SN12C) was 94%. The growth at 0.005 µM [11] was 94%, the growth at 0.05 µM (NCI-H522 [12]) was 39% and the growth at 0.05 µM (HCT-15 [13]) was 80%. The growth at 0.05 µM (M14 [14]) was 94%, the growth at 0.5 µM (HCC 2998 [15]) was 61% and the growth at 0.5 µM (HCT-116 [16]) was 78%. For the same molecule, the growth at 0.5 µM (SF-539) was 13%, the growth at 0.5 µM (SNB-75) was 34% and the growth at 0.5 µM (UACC-257) was 73%. For the same molecule, the growth at 0.5 µM (IGROV-1) was 44%, the growth at 0.5 µM (MCF7) was 30% and the growth at 5 µM (NCI-H226 [17]) was 35%. It also gave a growth at 5 µM (NCI-H322M) of -42%, a growth at 5 µM (HCC 2998 [18]) of 29% and a growth at 5 µM (HCT-15 [19]) of -69%. The growth at 5 µM (SF-295) was 17%, the growth at 5 µM (CAKI-1) was 28% and the growth at 50 µM (RPMI-8226) was -13%. For the same molecule, the growth at 50 µM (NCI-H23 [20]) was -92%.
